Measured values taken from ChEMBL document CHEMBL2396522, “Synthesis and pharmacological profiling of analogues of benzyl quinolone carboxylic acid (BQCA) as allosteric modulators of the M1 muscarinic receptor” (J Med Chem, 2013).

Experiments:
[1] = molecular target: T1, Muscarinic acetylcholine receptor M1 (Homo sapiens) (UniProt P11229); experiment: Displacement of [3H]-NMS from human muscarinic M1 acetylcholine receptor expressed CHO cells after 4 hrs by scintillation counting; format: cell-based
T1 sequence (whole entry): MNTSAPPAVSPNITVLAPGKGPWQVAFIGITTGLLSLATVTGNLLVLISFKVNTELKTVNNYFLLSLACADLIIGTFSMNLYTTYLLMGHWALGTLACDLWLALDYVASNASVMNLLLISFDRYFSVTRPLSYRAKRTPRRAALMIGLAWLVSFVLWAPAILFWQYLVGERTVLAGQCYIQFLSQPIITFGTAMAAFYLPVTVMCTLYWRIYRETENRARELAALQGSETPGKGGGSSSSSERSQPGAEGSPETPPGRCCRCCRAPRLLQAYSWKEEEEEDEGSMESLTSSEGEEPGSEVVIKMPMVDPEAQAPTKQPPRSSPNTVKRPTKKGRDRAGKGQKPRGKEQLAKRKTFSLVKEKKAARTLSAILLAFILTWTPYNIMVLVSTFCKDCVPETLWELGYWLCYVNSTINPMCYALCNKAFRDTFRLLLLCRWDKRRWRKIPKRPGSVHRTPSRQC
Summary of the method: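 Whole FlpInCHO cells stably expressing human M1 mAChR, 20000/well, grown 8 h at 37 °C then serum-starved overnight. Binding buffer 10 mM HEPES, 100 mM NaCl, 10 mM MgCl2, pH 7.4. […] Ice-cold 0.9% NaCl washes, scintillation counting. Curves fitted to allosteric ternary complex model giving pKB and log α.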

[2] = molecular target: T2, Muscarinic acetylcholine receptor M1 (Homo sapiens, UniProt P11229); experiment: Agonist activity at human muscarinic M1 acetylcholine receptor expressed CHO cells assessed as intracellular calcium mobilization after 1 hr by Fluo-4-AM based fluorescence assay; format: functional, cell-based
T2 sequence (P11229 whole entry): T1 sequence (whole entry)
Summary of the method: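 FlpInCHO cells stably expressing human M1 were seeded at 20000/well, grown 8 h at 37 °C in DMEM with 5% FBS, and serum-starved overnight. They were loaded 1 h at 37 °C with 1 μM Fluo-4-AM in HEPES Ca2+ buffer (0.5% BSA, 4 mM probenecid, pH 7.4). Modulator alone was added at 20 s and fluorescence was read at 485/520 nm over 100 s. Peak minus baseline was normalized to 100 μM ATP. Efficacy came from an operational model of allosteric agonism.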

[3] = molecular target: T2, Muscarinic acetylcholine receptor M1; experiment: Allosteric modulation of human muscarinic M1 acetylcholine receptor expressed CHO cells assessed as intracellular calcium mobilization after 1 hr by Fluo-4-AM based fluorescence assay; format: functional, cell-based
Summary of the method: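 Cells were FlpInCHO-hM1, serum-starved overnight, then loaded 1 h at 37 °C with 1 μM Fluo-4-AM in Ca2+ buffer (pH 7.4, 4 mM probenecid). ACh titrations with or without increasing modulator concentrations were co-added at 20 s. Curves were fitted to an operational model of allosterism (αβ, τB). Experiments were done three to four times in duplicate.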

Row | Compound | pKb [1] | other results
1 | O=C(O)c1cn(Cc2ccc(-c3ccccc3)cc2)c2c(F)ccc(O)c2c1=O | 5.55 | –
2 | CCOC(=O)c1cn(Cc2ccc(OC)cc2)c2c(F)ccc(F)c2c1=O | 5.12 | –
3 | COc1ccc(Cn2cc(C(=O)O)c(=O)c3cccc(OC)c32)cc1 | 4.75 | –
4 | COc1ccc(Cn2cc(C(=O)NN3CCCCC3)c(=O)c3c(F)ccc(F)c32)cc1 | 5.07 | –
5 | O=C(O)c1cn(Cc2ccccc2-c2ccccc2)c2c(F)ccc(F)c2c1=O | 5 | –
6 | CCOC(=O)c1cn(Cc2ccc(OC)cc2)c2c(OC)cccc2c1=O | 4.51 | –
7 | CCOC(=O)c1cn(Cc2ccc(-c3ccccc3)cc2)c2c(OC)cccc2c1=O | 4.08 | –
8 | COc1ccc(Cn2cc(C(=O)NCc3ccccc3)c(=O)c3c(F)ccc(F)c32)cc1 | 4.63 | –
9 | CNC(=O)c1cn(Cc2ccc(OC)cc2)c2c(F)ccc(F)c2c1=O | 4.92 | –
10 | CCOC(=O)c1cn(Cc2ccc(OC)cc2)c2c(OC)ccc(F)c2c1=O | 4.82 | –
11 | COc1cccc2c(=O)c(C(=O)O)cn(Cc3ccc(-c4ccccc4)cc3)c12 | 5.71 | –
12 | O=C(O)c1cn(Cc2cccc(-c3ccccc3)c2)c2c(F)ccc(F)c2c1=O | 5.55 | –
13 | COc1ccc(Cn2cc(C(=O)O)c(=O)c3ccccc32)cc1 | 4.72 | –
14 | O=C(O)c1cn(CC2CCNCC2)c2ccccc2c1=O | 4.82 | –
15 | COc1ccc(Cn2cc(C(=O)NC(C)=O)c(=O)c3c(F)ccc(F)c32)cc1 | 4.35 | –
16 | COc1ccc(Cn2cc(C(N)=O)c(=O)c3c(F)ccc(F)c32)cc1 | 5.17 | –
17 | CCOC(=O)c1cn(Cc2ccc(-c3ccccc3)cc2)c2c(F)ccc(F)c2c1=O | 3.75 | –
18 | COc1ccc(Cn2cc(C(=O)NO)c(=O)c3c(F)ccc(F)c32)cc1 | 4.8 | –
19 | COc1ccc(Cn2cc(C(=O)O)c(=O)c3c(OC)cccc32)cc1 | 4.62 | –
20 | COc1ccc(F)c2c(=O)c(C(=O)O)cn(Cc3ccc(-c4ccccc4)cc3)c12 | 5.84 | –
21 | CC(C)(C)OC(=O)N1CCC(Cn2cc(C(=O)O)c(=O)c3ccccc32)CC1 | 4.7 | –
22 | CCOC(=O)c1cn(Cc2ccc(OC)cc2)c2cccc(OC)c2c1=O | 4.22 | –

Row | Compound | pKb [1] | other results
23 | NCC#Cc1ccc(Cn2cc(C(=O)O)c(=O)c3c(F)ccc(F)c32)cc1 | 4.96 | –
24 | CCOC(=O)c1cn(Cc2ccc(-c3ccccc3)cc2)c2c(OC)ccc(F)c2c1=O | 5.32 | –
25 | O=C(O)c1cn(-c2ccc(-c3ccccc3)cc2)c2ccccc2c1=O | 4.73 | –
26 | CCNC(=O)c1cn(Cc2ccc(OC)cc2)c2c(F)ccc(F)c2c1=O | 5.78 | –
27 | COc1ccc(Cn2cc(C(=O)NS(C)(=O)=O)c(=O)c3c(F)ccc(F)c32)cc1 | 4.63 | –
28 | COc1ccc(Cn2cc(C#N)c(=O)c3c(F)ccc(F)c32)cc1 | 4.66 | –
29 | COc1ccc(Cn2cc(C(=O)O)c(=O)c3c(F)ccc(OC)c32)cc1 | 4.86 | –
30 | COc1ccc(Cn2cc(C(=O)NCCO)c(=O)c3c(F)ccc(F)c32)cc1 | 4.65 | –
31 | COc1cccc2c1c(=O)c(C(=O)O)cn2Cc1ccc(-c2ccccc2)cc1 | 5.67 | –
32 | COc1ccc(Cn2cc(C(=O)N3CCOCC3)c(=O)c3c(F)ccc(F)c32)cc1 | 4.97 | –
33 | COc1ccc(-n2cc(C(=O)O)c(=O)c3ccccc32)cc1 | 4.65 | –
34 | O=C(O)c1cn(CC2CCN(Cc3ccccc3)CC2)c2ccccc2c1=O | 5.13 | –
35 | CCOC(=O)c1cn(Cc2ccc(-c3ccccc3)cc2)c2cccc(OC)c2c1=O | 5.16 | –
36 | COc1ccc(Cn2cc(C(=O)N[C@H]3CCCC[C@@H]3O)c(=O)c3c(F)ccc(F)c32)cc1 | 4.99 | –
37 | COc1ccc(Cn2cc(C(=O)N(C)C)c(=O)c3c(F)ccc(F)c32)cc1 | 4.48 | –
38 | COc1ccc(Cn2cc(C(=O)N3CCCCC3)c(=O)c3c(F)ccc(F)c32)cc1 | 4.71 | –
39 | COc1ccc(Cn2cc(C(=O)Nc3ccccc3)c(=O)c3c(F)ccc(F)c32)cc1 | 4.8 | –
40 | COc1ccc(Cn2cc(-c3nnn[nH]3)c(=O)c3c(F)ccc(F)c32)cc1 | 4.97 | –
41 | O=C(O)c1cn(CC2CCN(C(=O)Nc3ccccc3)CC2)c2ccccc2c1=O | 4.66 | –
42 | COc1ccc(Cn2cc(C(=O)O)c(=O)c3c(F)ccc(F)c32)cc1 | 4.96 | EC50 [2]: 31.6 nM; EC50 [3]: 31.6 nM
43 | O=C(O)c1cn(Cc2ccc(-c3ccccc3)cc2)c2c(F)ccc(F)c2c1=O | 5.36 | –
